A short description of data set [1]: Cytotoxicity against Feline coronavirus infected cat CRFK cells by trypan blue exclusion method. Type of data set: cell-based, Felis catus. The conditions noted are these: CRFK cells infected with feline coronavirus. A digest of the protocol:
(§1)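 Uninfected confluent cultures were run in parallel with the infected cultures. Medium was replaced by 1 ml maintenance medium with serial compound concentrations; cell controls received no compound. Cultures were incubated at 37 °C. After 2 and 7 days, compound was withdrawn and viability was determined by trypan blue exclusion.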

The subject of another data set is Felid alphaherpesvirus 1. In words: Antiviral activity against Feline herpesvirus infected in cat CRFK cells assessed as protection from virus-induced cytopathogenicity by MTT assay. The class given is functional, organism-based. The conditions noted are these: Felid alphaherpesvirus 1, CRFK. On the technique in general: Damage to the host cells serves as the signal in cytopathic effect assays.

The subject of data set [2] is Vesicular stomatitis virus. In words: Antiviral activity against VSV infected in HEL cells assessed as protection from virus-induced cytopathogenicity after 1 to 2 days by MTT assay. The class given is functional, organism-based.
Data set [3] in a line: Cytotoxicity against VSV infected HEL cells by trypan blue exclusion method. Type of data set: cell-based. As to conditions: human, HEL cells infected with VSV. In short, it runs like this: as §1
In a further data set the test system is Feline coronavirus. In words: Antiviral activity against Feline coronavirus infected in cat CRFK cells assessed as protection from virus-induced cytopathogenicity by MTT assay. As to conditions: Alphacoronavirus 1, CRFK. The class given is functional, organism-based.
Data set [4] in a line: Cytotoxicity against Herpes simplex virus 2 G infected HEL cells by trypan blue exclusion method. The class given is cell-based. The conditions noted are these: human, HEL cells infected with herpes simplex virus 2 G. In short, it runs like this: as §1
Data set [5] in a line: Cytotoxicity against Vaccinia virus infected HEL cells by trypan blue exclusion method. The class given is cell-based. As to conditions: human, HEL cells infected with vaccinia virus. A digest of the protocol: as §1
Data set [6] is described as follows: Cytotoxicity against Feline herpesvirus infected cat CRFK cells by trypan blue exclusion method. Type of data set: cell-based, Felis catus. As to conditions: CRFK cells infected with feline herpesvirus. A digest of the protocol:
as §1

A short description of data set [7]: Cytotoxicity against Herpes simplex virus 1 KOS infected HEL cells by trypan blue exclusion method. The class given is cell-based. The conditions noted are these: human, HEL cells infected with herpes simplex virus 1 KOS. A digest of the protocol:
as §1

The test system of data set [8] is Respiratory syncytial virus. In words: Antiviral activity against Respiratory syncytial virus infected in human HeLa cells assessed as protection from virus-induced cytopathogenicity after 4 days by MTT assay. As to conditions: 96 h. The class given is functional, organism-based.
A short description of data set [9]: Cytotoxicity against PIV 3 infected african green monkey Vero cells by trypan blue exclusion method. The class given is cell-based. As to conditions: chlorocebus sabaeus, Vero cells infected with PIV 3. In short, it runs like this: as §1
A further data set has as its system Human alphaherpesvirus 2. In words: Antiviral activity against Herpes simplex virus 2 G infected in HEL cells assessed as protection from virus-induced cytopathogenicity after 2 to 3 days by MTT assay. As to conditions: Human alphaherpesvirus 2, strain G. Type of data set: functional, organism-based.
Another data set concerns Human respirovirus 3. The experiment in a line: Antiviral activity against PIV 3 infected in african green monkey Vero cells assessed as protection from virus-induced cytopathogenicity after 6 to 7 days by MTT assay. The conditions noted are these: Human respirovirus 3, Vero. The class given is functional, organism-based.
Another data set deals with Influenza A virus. The experiment in a line: Antiviral activity against Influenza A virus H1N1 infected in MDCK cells assessed as protection from virus-induced cytopathogenicity after 6 to 7 days by MTT assay. The class given is functional, organism-based.
A short description of data set [10]: Cytotoxicity against Punta Toro virus infected african green monkey Vero cells by trypan blue exclusion method. The class given is cell-based. The conditions noted are these: chlorocebus sabaeus, Vero cells infected with Punta Toro virus. In short, it runs like this:
as §1

The subject of data set [11] is Human alphaherpesvirus 1. In words: Antiviral activity against Herpes simplex virus 1 KOS infected in HEL cells assessed as protection from virus-induced cytopathogenicity after 2 to 3 days by MTT assay. The class given is functional, organism-based. The conditions noted are these: Human alphaherpesvirus 1, KOS.
The nature of data set [12]: Cytotoxicity against Human coxsackievirus B4 infected african green monkey Vero cells by trypan blue exclusion method. Type of data set: cell-based. As to conditions: chlorocebus sabaeus, Vero cells infected with human coxsackievirus B4. In short, it runs like this: as §1
Data set [13] relates to Coxsackievirus B4. In words: Antiviral activity against Human coxsackievirus B4 infected in african green monkey Vero cells assessed as protection from virus-induced cytopathogenicity after 2 days by MTT assay. Type of data set: functional, organism-based. The conditions noted are these: Enterovirus B, 48 h.
Another data set has as its system Sindbis virus. In words: Antiviral activity against Sindbis virus infected in african green monkey Vero cells assessed as protection from virus-induced cytopathogenicity after 2 to 3 days by MTT assay. The class given is functional, organism-based.
Data set [14] in a line: Cytotoxicity against Sindbis virus infected african green monkey Vero cells by trypan blue exclusion method. The class given is cell-based. As to conditions: chlorocebus sabaeus, Vero cells infected with Sindbis virus. In short, it runs like this: as §1
The nature of data set [15]: Cytotoxicity against Respiratory syncytial virus infected human HeLa cells by trypan blue exclusion method. Type of data set: cell-based. The conditions noted are these: HeLa cells infected with respiratory syncytial virus. In short, it runs like this:
as §1

Data set [16] is described as follows: Cytotoxicity against VSV infected human HeLa cells by trypan blue exclusion method. Type of data set: cell-based. The conditions noted are these: HeLa cells infected with VSV. A digest of the protocol: as §1
Data set [17] is described as follows: Cytotoxicity against Reovirus 1 infected african green monkey Vero cells by trypan blue exclusion method. The class given is cell-based. As to conditions: chlorocebus sabaeus, Vero cells infected with reovirus 1. In short, it runs like this:
as §1

For data set [18], the system named is Coxsackievirus B4. In words: Antiviral activity against Human coxsackievirus B4 infected in human HeLa cells assessed as protection from virus-induced cytopathogenicity after 2 days by MTT assay. Type of data set: functional, organism-based. The conditions noted are these: Enterovirus B, 48 h.
Data set [19] in a line: Cytotoxicity against Human coxsackievirus B4 infected human HeLa cells by trypan blue exclusion method. Type of data set: cell-based. The conditions noted are these: HeLa cells infected with human coxsackievirus B4. A digest of the protocol: as §1
In data set [20] the test system is Human alphaherpesvirus 1. In words: Antiviral activity against acyclovir-sensitive Herpes simplex virus 1 KOS infected in HEL cells assessed as protection from virus-induced cytopathogenicity after 2 to 3 days by MTT assay. Type of data set: functional, organism-based. The conditions noted are these: Human alphaherpesvirus 1, KOS.

For orientation: CC50 means the concentration that lowers cell viability or growth by half. As usually defined, the EC50 is the midpoint of the concentration-response curve. In the case of `Nc1nc2c(ncn2COC(CO)CO)c(=O)[nH]1` [GANCICLOVIR], the CC50 in [1], in data set [3], in data set [4], in [5], in [6] and in data set [7] was over 100 µM throughout. For the same compound, the EC50 in the data set with Felid alphaherpesvirus 1 is 2.6 µM; in data set [2], over 100 µM; with Feline coronavirus, over 100 µM.

On to `NC(=O)c1ncn([C@@H]2O[C@H](CO)[C@@H](O)[C@H]2O)n1` [RIBAVIRIN], for which the EC50 in [8] is 30 µM; in the data set on Human alphaherpesvirus 2 it was 50 µM; in the data set on Human respirovirus 3, 95 µM; in the data set with Influenza A virus, 7 µM; in data set [2], over 250 µM; in the data set with Human alphaherpesvirus 1 [11] it was 10 µM. Besides, the EC50 in the data set with Coxsackievirus B4 [13] is over 250 µM; with Sindbis virus it was 111 µM; with Coxsackievirus B4 [18] it was 30 µM; in the data set on Human alphaherpesvirus 1 [20], 125 µM. Besides, the CC50 in [9], in data set [10], in data set [3], in data set [12], in [4] and in data set [14] was over 250 µM throughout. The 50% cytotoxic concentration (CC50) in [15], in data set [5], in data set [16], in [17], in data set [7] and in data set [19] was over 250 µM throughout.
